Screening results deposited in PubChem by several laboratories.
Hits are enriched below; roughly 2.4% of the tested compounds scored in any of these assays.
HSV augment: enhancers of HSV replication in host cells, fold increase, host cell viability; HSV replication augmentation in cells; maximum fold increase; hit rate 0.005% among 220,000; AID 1956, 2009; in the data active means maximum fold increase above about 1.5; tested in PC3 cells
ROMK primary: ROMK potassium channel modulators, primary screen, cell-based, thallium flux, MLSMR library; ATP-sensitive inward rectifier potassium channel 1 (Homo sapiens), P48048; B-score at 10 µM; hit rate 2% among 130,000; Tet-inducible ROMK, thallium flux fluorescence; actives lie on both sides;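 active means signal ratio slope over the read window, or its plate-corrected B-score, at least 3 SD from the plate mean, either direction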;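 further: B-score of the F/F0 ratio slope over 7 to 12 s after thallium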
Target sequence (P48048 whole entry, looked up): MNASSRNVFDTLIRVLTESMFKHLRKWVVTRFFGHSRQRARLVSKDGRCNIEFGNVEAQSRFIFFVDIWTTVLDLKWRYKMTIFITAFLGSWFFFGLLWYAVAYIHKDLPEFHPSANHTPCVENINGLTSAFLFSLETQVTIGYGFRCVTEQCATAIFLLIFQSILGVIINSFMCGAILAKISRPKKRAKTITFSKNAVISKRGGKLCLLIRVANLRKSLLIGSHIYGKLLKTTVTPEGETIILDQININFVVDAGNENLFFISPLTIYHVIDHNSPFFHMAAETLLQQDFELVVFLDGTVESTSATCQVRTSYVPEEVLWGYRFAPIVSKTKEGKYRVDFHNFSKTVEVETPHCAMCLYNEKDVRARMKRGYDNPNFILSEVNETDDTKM
bCat nuc transl: modulators of beta-catenin nuclear translocation, primary screen, imaging, HeLa cells, immunofluorescence, high-content. nuclear translocation activity, % at 5 µM. hit rate 0.3% among 190,000;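 active means nuclear translocation activity above 50% at 5 µM, with a well cell count of 50 or more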;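 further: per-cell ratio of nuclear to cytoplasmic median beta-catenin stain intensity; plate controls were DMSO negative control for no effect and GSK-3 inhibitor IX positive control for full effect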
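Test system: human HeLa cell line; Doses: 5 µM primary, 0.02–20 µM confirmation; Incubation: 24 h compound exposure, 37°C; Detection: beta-catenin immunofluorescence imaging with DAPI; Read-out: beta-catenin nuclear/cytoplasmic ratio, % activation.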
INS promoter inh: inhibitors of insulin promoter-driven GFP, primary screen, imaging, TRM-6 cells (human fetal islet line), eGFP reporter, cell count; reporter expression induced with tamoxifen; inhibition, % at 2 µM; hit rate 0.9% among 130,000; AID 1273, 2008;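 active means inhibition above the mean plus 3 SD, with well images judged a real hit on visual review, cut at about 60% in these data, passing the limit was not always enough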
MT stabilizer: microtubule stabilizers in HeLa cells, primary screen, imaging, high-content imaging | % tubulin-high responders, % at 10 µM | HeLa tubulin immunostaining HCS, 24 h; share of cells brighter than vehicle mean+2SD | AID 2205, 2009 | hit rate 0.83% among 200,000;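 active means plate Z-score above 3 for both tubulin-high and condensed-nucleus cell shares, with cell loss under 80%, at 10 µM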;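 further: anti alpha tubulin signal scored within the nucleus-defined area of each cell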
An asterisk follows results filed as active; i = inactive; x = no result shown.

SMILES	HSV augment	ROMK primary	bCat nuc transl	INS promoter inh	MT stabilizer
COc1cc(/C=N/NC(=O)c2cc(-c3cccs3)nc3ccccc23)ccc1O	i	0.67	-1	x	x
C=C(C)c1cccc(C(C)(C)NC(=O)N2CCC(C(N)=O)CC2)c1	i	0.017	-2	14	3
CCCCOc1ccc(-c2nnn(CC(=O)NCc3ccco3)n2)cc1	i	x	24	31	39*
Cc1ccnc2c(N3C(=O)C4C5c6ccccc6C(c6ccccc65)C4C3=O)cccc12 (stereo unspecified)	i	0.0065	-2	x	3
C[N+]12CCCCC1C(COC(=O)c1ccc3c(c1)OCO3)CCC2 (stereo unspecified)	x	-0.12	-3	75*	1
O=C(N/N=C/c1ccc2c(c1)OCO2)c1cc(-c2ccccc2)nc2ccccc12	i	-0.068	1	0	29*
Cc1ccc(-n2cc(CN3CCC(CO)(Cc4cccc(C(F)(F)F)c4)CC3)cn2)cc1	i	-2.5	1	x	9
COCCNc1nc2nonc2nc1N(C)Cc1cccc2cnccc12	i	x	0	20	1
Cc1ccc2c(Cl)c(C)c(N3CCCCC3)nc2n1	i	x	-5	83*	5
COc1ccc(-n2nnnc2-c2ccccc2)cc1	i	0.78	x	-45	36*
CCc1ccc2oc(-c3ccc(OC)cc3)cc(=Nc3cccc(C(=O)O)c3)c2c1	i	2.3*	0	x	2
Cc1[nH]n(-c2ccc([N+](=O)[O-])cc2)c(=O)c1C=NCCN1CCN(C(=O)c2ccccc2)CC1	i	0.22	x	38	2
Fc1ccc(C(c2nnnn2Cc2cccs2)N2CCN(C3CCCCC3)CC2)cc1 (stereo unspecified)	i	-5.7*	-5	x	4
COc1cc2c(cc1OC)C(C)N(C(=O)c1cccs1)CC2 (stereo unspecified)	i	0.84	0	x	24*
c1ccc2c3c([nH]c2c1)-c1[nH]ncc1CC3	i	0.6	-1	17	5
CC(C)Cn1c(N)c(C(=O)COC(=O)c2cccnc2Cl)c(=O)n(C)c1=O	i	-0.76	-1	-27	3
O=C(CCCN1C(=O)/C(=C/c2cccc(Br)c2)SC1=S)Nc1ccccn1	i	x	1	x	5
CCn1c(=O)cc(SCC(=O)NCc2ccc(C)cc2)c2ccccc21	i	x	0	-21	31*
CC(C)(C)OC(=O)NCCc1nnc(SCC(=O)Nc2cccc(Cl)c2)o1	i	x	-2	9	2
CCOc1cccc2cc(-c3nnc(NCc4ccco4)s3)c(=O)oc12	i	-1.1	-1	x	2
O=C(CSc1nnnn1-c1ccc2c(c1)OCO2)NCc1cccs1	i	-0.016	2	-186	3
S=C1NC2=C(CCC/C2=C\c2ccccc2)C(c2ccccc2)N1 (stereo unspecified)	i	x	-1	10	1
CSCCC(NC(=O)c1ccc(C(C)(C)C)cc1)C(=O)O (stereo unspecified)	i	0.079	0	-144	4
Cc1ccc(S(=O)(=O)Nc2ccc(NC(=O)c3cccnc3)cc2)cc1	i	-0.77	1	x	2
O=C(/C=C\c1ccco1)Nc1cc([N+](=O)[O-])ccc1F	i	x	56*	-72	4
SMILES	HSV augment	ROMK primary	bCat nuc transl	INS promoter inh	MT stabilizer
COc1ccc(Cn2ccc(=O)c(Cc3c(Cl)cccc3Cl)c2C)cc1	i	x	0	-57	3
O=C(N/N=C/c1ccc([N+](=O)[O-])o1)c1cc(-c2cccc(Br)c2)nc2ccccc12	i	x	0	x	7
COc1cc(C2CC(=O)N(c3ccc(C)cc3)C(=O)C2)cc(OC)c1OC	i	1.9	75*	x	x
CCOC(=O)c1cc(CC)sc1NC(=O)c1cc([N+](=O)[O-])ccc1N1CCOCC1	i	-0.041	59*	x	14
O=C(O)C12CC3CC(C1)CC(n1cnc(Cl)n1)(C3)C2	i	x	x	100*	1
Cc1cccc(OCC(=O)O/N=C(\N)c2ccc(Br)cc2)c1	i	0.28	0	x	x
CC1=CCC2C(=O)N(c3ccc(OC(=O)c4ccco4)cc3)C(=O)C2C1 (stereo unspecified)	i	0.2	-2	x	5
Cc1nn(CC(=O)Nc2cccc(S(N)(=O)=O)c2)c(C)c1[N+](=O)[O-]	i	0.87	x	7	3
O=C(Nc1ccc(O)cc1)c1cccc(Oc2ccc([N+](=O)[O-])cc2)c1	i	0.11	6	-33	37*
COc1ccccc1/C=C/C(=O)OCc1nc2ccccc2c(=O)[nH]1	i	0.55	1	x	3
CCOc1cc(C2C(C(=O)c3ccc(C)cc3)=C(C(=O)OC)Nc3nnnn32)ccc1O (stereo unspecified)	2.1*	0.4	x	6	1
CCOC(=O)c1ccc(NC(=O)COC(=O)Cc2csc(-c3ccccc3)n2)cc1	i	x	0	x	2
CCc1ccc(-c2cn3c(n2)SCC3)cc1	i	-1.3	-1	83*	2
COc1ccc(-c2nc3ncccn3c2Nc2ccc3c(c2)OCCO3)cc1	x	-0.5	-2	69*	1
CCOC(=O)c1c2ccc(OCC(=O)N/N=C/c3ccc(Cl)cc3)cc2n2ccccc12	x	-2.1	-2	x	15
CSc1cc(-c2ccccc2)n(Cc2c(Cl)cccc2Cl)c(=O)c1C#N	i	0.078	x	25	40*
O=C(c1ccccc1)c1ccccc1C(=O)N1CCOCC1	i	x	x	90*	2
O=C(Nc1ccccn1)C(F)(F)C(F)(F)C(F)(F)C(F)(F)C(=O)Nc1ccccn1	i	-0.21	1	-14	3
Cc1ccsc1/C=N/NC(=O)c1ccncc1	i	0.92	-1	19	2
Cc1cc(C)n2nc(N)c(N=Nc3cccc(Cl)c3)c2n1	i	-0.23	0	62*	2
O=C(NCc1cccs1)C1CC(c2ccc(Cl)c(Cl)c2)=NO1 (stereo unspecified)	i	x	62*	-31	3
CC(=NCCc1c(C)[nH]c2ccc(C)cc12)C1=C(O)CC(c2ccccc2)CC1=O (stereo unspecified)	i	0.56	10	-51	16*
Cc1ccc(-c2cn3c(n2)SCC3)cc1	i	0.025	0	53	2
C=CCN1C=C2C(=O)C(C)(OC(=O)c3ccco3)C(=O)C(C=C)=C2C=C1C1CC1 (stereo unspecified)	i	x	x	x	x
Cc1cc(C)c(NS(=O)(=O)c2ccc3c(c2)NC(=O)CC(=O)N3)c(C)c1	i	0.83	-3	19	4
SMILES	HSV augment	ROMK primary	bCat nuc transl	INS promoter inh	MT stabilizer
C=CCn1c(O)c(N=NC(=O)CNC(=O)c2ccco2)c2ccccc21	i	0.35	-1	22	12*
COc1cccc(OC)c1-c1nn2c(-c3cc(-c4ccccc4)n[nH]3)nnc2s1	i	0.55	37	x	40*
FC(F)(F)c1cccc(CN2CCC(c3cc(-c4cccs4)n[nH]3)CC2)c1	i	1.9	0	-36	29*
COC(=O)c1ccccc1NC(=O)CN(c1cc(OC)ccc1OC)S(C)(=O)=O	i	0.19	1	-43	1
Cc1ccc(-c2cc(C(=O)N/N=C/c3c[nH]c4ccccc34)n[nH]2)o1	i	0.36	0	-12	9
CCn1ccnc1CN(C)C(=O)CCc1nnc(CCC2CCCCC2)o1	i	0.53	0	x	3
